The record followed here is ChEMBL document CHEMBL5357045, “Development of pharmacophore models for AcrB protein and the identification of potential adjuvant candidates for overcoming efflux-mediated colistin resistance” (2024).

Test [1] has as its system Escherichia coli. Description: Antibacterial activity against Escherichia coli. Type of test: functional.
In test [2] the test system is Escherichia coli. The test is described as follows: Antibacterial activity against Escherichia coli ATCC 35218. It is filed as functional.
Test [3] deals with Escherichia coli. The test is described as follows: Antibacterial activity against Escherichia coli by broth dilution method. Type of test: functional. On the technique in general: Broth dilution looks for growth in wells or tubes with falling amounts of substance.
The test system of test [4] is Escherichia coli. Description: Antibacterial activity against Escherichia coli BW25113. Type of test: functional.
For test [5], the system named is Morganella morganii. Description: Synergistic antibacterial activity against Morganella morganii UM869 in presence of colistin by checkerboard assay. It is filed as functional. In outline: (§1)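 Checkerboard run in triplicate in cation-supplemented Mueller–Hinton broth. Colistin 512 to 1 µg mL−1 is crossed with argatroban 256 to 2 µg mL−1. Inoculum is ~5–6×10^5 CFU mL−1, incubated 37 °C for 24 h. ΣFIC = C_A/MIC_A + C_B/MIC_B, where C is each drug's concentration in combination at the MIC well.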

Test [6] has as its system Klebsiella pneumoniae. Description: Antibacterial activity against Klebsiella pneumoniae UK48 incubated for 16 to 18 hrs by broth microdilution method. To be noted: time 16-18 hrs. It is filed as functional. Put shortly: (§2)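 CLSI broth microdilution in cation-adjusted Mueller–Hinton broth, inoculum 5×10^5 CFU mL−1. Ranges tested: colistin 1024–2 μg mL−1, CCCP 80–1 μg mL−1, argatroban 1024–2 μg mL−1. Incubation is 37 °C for 16–18 h. Growth is visualized with triphenyl tetrazolium chloride, and the MIC is interpreted by CLSI breakpoint criteria.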

In test [7] the test system is Morganella morganii. The test is described as follows: Bacteriostatic activity against Morganella morganii UM869 incubated for 24 hrs by time-kill assay. Type of test: functional, organism-based. In outline:
(§3)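 Log-phase cultures (~5×10^6 CFU mL−1) in cation-adjusted Mueller–Hinton broth at 37 °C are given drugs alone or combined at ¼ MIC; untreated growth is the control. At 0, 4, 8, 12 and 24 h, samples are diluted […] in 0.7% NaCl, 100 µL is plated on Mueller–Hinton agar overnight at 37 °C, and colonies are counted. Three repeats, mean reported.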

Test [8] deals with Klebsiella pneumoniae. Description: Synergistic antibacterial activity against Klebsiella pneumoniae UK48 in presence of colistin by checkerboard assay. It is filed as functional. In outline: as §1
Test [9] deals with Morganella morganii. The test is described as follows: Bacteriostatic activity against Morganella morganii UM573 incubated for 24 hrs by time-kill assay. Type of test: functional, organism-based. In outline: as §3
Test [10] relates to Klebsiella pneumoniae. The test is described as follows: Antibacterial activity against Klebsiella pneumoniae UK48 assessed as efflux pump inhibition by measuring mean fluorescence intensity incubated for 30 mins by EtBr staining based assay. Type of test: functional, organism-based. Put shortly: (§4)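 Isolates grown in LB broth and adjusted to 0.5 McFarland. Cultures with no drug, CCCP or test agent (fraction of each agent's MIC per isolate) were shaken 30 min at 37 °C, then swabbed cartwheel-style onto TSA plates containing EtBr 2.5 mg L⁻¹ and incubated 18 h at 37 °C. Swab fluorescence was imaged and mean intensity compared by Student's t-test. K. pneumoniae ATCC13882 and SDL79 served as controls.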

The subject of test [11] is Morganella morganii. The test is described as follows: Antibacterial activity against Morganella morganii UM869 incubated for 16 to 18 hrs by broth microdilution method. It is filed as functional. The note with it: time 16-18 hrs. Put shortly: as §2
The subject of test [12] is Morganella morganii. The test is described as follows: Synergistic antibacterial activity against Morganella morganii UM573 in presence of colistin by checkerboard assay. It is filed as functional. In outline:
as §1

Test [13] relates to Klebsiella pneumoniae. The test is described as follows: Bacteriostatic activity against Klebsiella pneumoniae UK48 incubated for 24 hrs by time-kill assay. It is filed as functional, organism-based. Put shortly: as §3
In test [14] the test system is Morganella morganii. Description: Antibacterial activity against Morganella morganii UM573 assessed as efflux pump inhibition by measuring mean fluorescence intensity incubated for 30 mins by EtBr staining based assay. Type of test: functional, organism-based. In outline:
as §4

Test [15] relates to Morganella morganii. The test is described as follows: Antibacterial activity against Morganella morganii UM573 incubated for 16 to 18 hrs by broth microdilution method. Type of test: functional. To be noted: time 16-18 hrs. Put shortly:
as §2

Test [16] has as its system Morganella morganii. Description: Antibacterial activity against Morganella morganii UM869 assessed as efflux pump inhibition by measuring mean fluorescence intensity incubated for 30 mins by EtBr staining based assay. It is filed as functional, organism-based. Put shortly: as §4
Test [17] has as its system Escherichia coli. The test is described as follows: Antibacterial activity against Escherichia coli AG100A. It is filed as functional.
Test [18] relates to Escherichia coli. The test is described as follows: Antibacterial activity against Escherichia coli APEC_O2. It is filed as functional.

SMILES strings stand for the structures. Values after ≈ are worked out from the molar mass of the structure shown. Active and inactive are the calls of the source.

As to `Cc1onc(-c2ccccc2)c1C(=O)N[C@@H]1C(=O)N2[C@@H]1SC(C)(C)[C@@H]2C(=O)O` [OXACILLIN], in [1], the minimal inhibitory concentration (MIC) (in general, the smallest concentration in the dilution series that meets the test's criterion for growth inhibition) stood at 1020 µg/mL (≈ 2550 µM). On to `C[C@H]1[C@H](C)CC[C@]2(C(=O)O)CC[C@]3(C)C(=CC[C@@H]4[C@@]5(C)CC[C@H](O)C(C)(C)[C@@H]5CC[C@]43C)[C@H]12` [URSOLIC ACID], for which the MIC in test [1] came to 50 µg/mL (≈ 109 µM).

Take `C[C@H]1[C@@H](O)O[C@@H]2O[C@@]3(C)CC[C@H]4[C@H](C)CC[C@@H]1[C@@]24OO3` [ARTENIMOL]: 1020 µg/mL (≈ 3600 µM) was the least that counted as inhibitory in test [2] (MIC). For `Nc1ccnc2ccccc12` [QUINOLIN-4-AMINE], the MIC in test [3] was 14.4 µg/mL (≈ 100 µM).

Regarding `O=C(Nc1ccccc1)c1ccccc1C(=O)Nc1ccccc1`, 64 µg/mL (≈ 202 µM) was the least that counted as inhibitory in [3] (MIC). `O=c1c(O)c(-c2ccc(O)c(O)c2)oc2cc(O)cc(O)c12` [QUERCETIN] had an MIC in test [4] of 1020 µg/mL (≈ 3390 µM). Same read-out and setting: the result for `CN(C)CCCN1c2ccccc2Sc2ccc(Cl)cc21` [CHLORPROMAZINE] reads 256 µg/mL (≈ 803 µM). Regarding `C[C@@H]1CNc2c(cccc2S(=O)(=O)N[C@@H](CCCNC(=N)N)C(=O)N2CC[C@@H](C)C[C@@H]2C(=O)O)C1`, the MIC in test [5] is 128 µg/mL; in [6], no less than 512 µg/mL; in test [8], 64 µg/mL; in test [11] it was no less than 512 µg/mL; in test [12] it was 128 µg/mL; in test [15], no less than 512 µg/mL. Moreover, the outcome in test [7], in test [9] and in test [13] was inactive. Also, the result in test [10], in test [14] and in [16] was Active. Consider `N#CC(C#N)=NNc1cccc(Cl)c1` [CARBONYL CYANIDE M-CHLOROPHENYLHYDRAZONE], for which the MIC is 5 µg/mL (≈ 24.4 µM) in test [6], 20 µg/mL (≈ 97.7 µM) in [11] and 20 µg/mL (≈ 97.7 µM) in [15]. Also, the outcome in test [7], in test [9], in test [10], in test [13], in test [14] and in [16] was Active. `CC(C)=CCC/C(C)=C/CO` [GERANIOL] displayed an MIC in test [17] of 64 µg/mL (≈ 415 µM). In [1], `CC[n+]1c(-c2ccccc2)c2cc(N)ccc2c2ccc(N)cc21` [HOMIDIUM] showed a minimum inhibitory concentration (MIC) of 512 µg/mL. Turning to `CC(Cc1ccc(O)c(O)c1)C(C)Cc1ccc(O)c(O)c1` (centres undefined) [NORDIHYDROGUAIARETIC ACID], the MIC in test [4] stood at 512 µg/mL (≈ 1690 µM).

Take `CC1(C)Cc2c(C#N)c(SCCc3ccccc3)nc(N3CCOCC3)c2CO1`: in test [1], the MIC came to 4.05 µg/mL (≈ 9.89 µM).

Consider `C[C@H]1[C@H](OC(=O)CCC(=O)O)O[C@@H]2O[C@@]3(C)CC[C@H]4[C@H](C)CC[C@@H]1[C@@]24OO3` [ARTESUNATE], for which the minimal inhibitory concentration (MIC) in test [2] turned out to be 4100 µg/mL (≈ 10700 µM). `CC(C)=CC[C@@H](O)C1=CC(=O)c2c(O)ccc(O)c2C1=O` [SHIKONIN]: in test [4], the lowest concentration to inhibit growth (MIC) was 256 µg/mL (≈ 888 µM).

The molecule `CN[C@H]1CC[C@@H](c2ccc(Cl)c(Cl)c2)c2ccccc21` [SERTRALINE] registered a minimum inhibitory concentration (MIC) in [18] of 32 µg/mL (≈ 104 µM). Molecule `O=c1c(-c2ccc(O)cc2)coc2cc(O)ccc12` [DAIDZEIN] registered an MIC in [1] of 16 µg/mL (≈ 62.9 µM).

`OC(c1cc(-c2ccc(C(F)(F)F)cc2)nc(C(F)(F)F)c1)C1CCCCN1` (centres undefined) [ENPIROLINE] came in with an MIC in [3] of 20.2 µg/mL (≈ 50 µM). For the molecule `CN(C)CCC=C1c2ccccc2CCc2ccccc21` [AMITRIPTYLINE], the MIC in [4] was 444 µg/mL (≈ 1600 µM). As to `CC1=CC(=O)c2c(O)cccc2C1=O` [PLUMBAGIN], the MIC in test [4] worked out at 128 µg/mL (≈ 680 µM). Consider `CC[C@H]1OC(=O)[C@H](C)[C@@H](O[C@H]2C[C@@](C)(OC)[C@@H](O)[C@H](C)O2)[C@H](C)[C@@H](O[C@@H]2O[C@H](C)C[C@H](N(C)C)[C@H]2O)[C@](C)(O)C[C@@H](C)C(=O)[C@H](C)[C@@H](O)[C@]1(C)O` [ERYTHROMYCIN], for which, in [1], the MIC worked out at 367 µg/mL (≈ 500 µM). Same read-out and setting: the result for `O=c1[nH]c2ccccc2n1C1CCN(CCCC(c2ccc(F)cc2)c2ccc(F)cc2)CC1` [PIMOZIDE] reads 92.3 µg/mL (≈ 200 µM); that for `O=C(Cc1cccs1)N[C@@H]1C(=O)N2C(C(=O)O)=C(/C=C/c3ccc([N+](=O)[O-])cc3[N+](=O)[O-])CS[C@H]12` [NITROCEFIN], 1.9 µg/mL (≈ 3.68 µM). For `O=c1c2cc(O)c(O)cc2oc2cc(O)c([C@@H]3O[C@H](CO)[C@@H](O)[C@H](O)[C@H]3O)c(O)c12` [MANGIFERIN], the MIC in test [4] worked out at 512 µg/mL (≈ 1210 µM).

Turning to `CC(=O)NC[C@H]1CN(c2ccc(N3CCOCC3)c(F)c2)C(=O)O1` [LINEZOLID], in test [1], the MIC was 512 µg/mL (≈ 1520 µM).
